Test results as given in ChEMBL document CHEMBL1212900, “Falcipain inhibitors: optimization studies of the 2-pyrimidinecarbonitrile lead series” (J Med Chem, 2010).

Experiments:
[1] = Inhibition of Plasmodium falciparum falcipain-3 expressed in Escherichia coli
Summary of the method: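 Refolded recombinant enzyme from E. coli, 2 nM, in 100 mM sodium acetate pH 5.5 with 500 μM CHAPS and 10 mM DTT, DMSO up to 1%. H-D-Val-Leu-Arg-AFC at 150 μM final. Reaction started by enzyme addition; fluorescence monitored 1 h at room temperature. IC50 derived from percent activity plotted against inhibitor concentration.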

[2] = Inhibition of Plasmodium falciparum falcipain-2 expressed in Escherichia coli
Summary of the method: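 Recombinant E. coli-expressed, refolded enzyme at 0.25 nM in 100 mM sodium acetate pH 5.5, 500 μM CHAPS, 10 mM DTT, DMSO ≤1%. Substrate H-D-Val-Leu-Arg-AFC at 30 μM final. Inhibitor dilutions mixed with substrate, enzyme added last; fluorescence followed 1 h at room temperature. IC50 from percent activity versus concentration.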

Plasmodium falciparum = test: Antiplasmodial activity against Plasmodium falciparum W2 after 48 hrs; assay type: functional, organism-based; conditions: W2, 48 h
Summary of the method: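 W2 P. falciparum grown in human erythrocytes, 2% hematocrit, RPMI with 10% human serum or 0.5% AlbuMAX II; sorbitol-synchronized. Serial dilutions from DMSO stocks added at ring stage for 48 h, medium and drug renewed at 24 h. Cells fixed in 1% formaldehyde, stained with YOYO-1, parasitemia counted by flow cytometry; IC50 from percent parasitemia versus untreated controls.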

| IC50 [1] [nM] | IC50 [2] [nM] | IC50 (Plasmodium falciparum) [nM] | Structure (SMILES) |
| --- | --- | --- | --- |
| 104 | 3 | – | CC(C)CN(NC(=O)c1ccc(-c2ccccc2)nc1)c1nc(C#N)ncc1Br |
| 111 | 3 | 438 | CN1CCN(Cc2ccc(C(=O)NN(CC3CCC3)c3nc(C#N)ncc3Br)cc2)CC1 |
| 6 | 0.5 | 33 | CN1CCN(Cc2ccc(C(=O)NN(CC3CCCC3)c3nc(C#N)ncc3Br)cc2)CC1 |
| 16 | 2 | 263 | CN1CCN(Cc2ccc(C(=O)NN(CC3CCCCC3)c3nc(C#N)ncc3Br)cc2)CC1 |
| 17 | 5 | 1490 | CN1CCN(Cc2ccc(C(=O)NN(CC3(C)CCCCC3)c3nc(C#N)ncc3Br)cc2)CC1 |
| 351 | 20 | – | CC(C)CN(NC(=O)c1ccc(-c2ccc(Cl)cc2)o1)c1nc(C#N)ncc1Br |
| 97 | 5 | – | CC(C)CN(NC(=O)c1ccc(-c2cccc(C(F)(F)F)c2)o1)c1nc(C#N)ncc1Br |
| 837 | 25 | – | Cc1oc(-c2ccccc2)cc1C(=O)NN(CC(C)C)c1nc(C#N)ncc1Br |
| 549 | 6 | – | CC(C)CN(NC(=O)c1ccc(-c2ccccc2)s1)c1nc(C#N)ncc1Br |
| 374 | 3 | – | CC(C)CN(NC(=O)c1cc(-c2ccccc2)cs1)c1nc(C#N)ncc1Br |
| 45 | 4 | 177 | CN1CCN(Cc2ccc(C(=O)NN(CCC3CCCC3)c3nc(C#N)ncc3Br)cc2)CC1 |
| 94 | 14 | – | CC(C)CN(NC(=O)c1ncoc1-c1ccccc1)c1nc(C#N)ncc1Br |
| 54 | 1.5 | – | CC(C)CN(NC(=O)c1csc(-c2ccccc2)n1)c1nc(C#N)ncc1Cl |
| 130 | 3 | – | CC(C)CN(NC(=O)c1csc(-c2ccccc2)n1)c1nc(C#N)ncc1Br |
| 950 | 3 | – | Cc1nc(-c2ccc3c(c2)CCO3)sc1C(=O)NN(CC(C)C)c1nc(C#N)ncc1Cl |
| 198 | 2 | – | CC(C)CN(NC(=O)c1cnc(-c2ccc3c(c2)CCO3)s1)c1nc(C#N)ncc1Cl |
| 146 | 4 | – | CC(C)CN(NC(=O)c1c[nH]c(-c2ccccc2)n1)c1nc(C#N)ncc1Br |
| 120 | 2 | – | CC(C)CN(NC(=O)c1cc(-c2ccccc2)no1)c1nc(C#N)ncc1Cl |
| 359 | 10 | – | CC(C)CN(NC(=O)c1cc(-c2ccccc2)no1)c1nc(C#N)ncc1Br |
| 1100 | 676 | – | Cc1nn(-c2ccccc2)nc1C(=O)NN(CC(C)C)c1nc(C#N)ncc1Br |
| 6 | 1.5 | – | COc1ccc(CC(=O)NN(CC(C)C)c2nc(C#N)ncc2Br)cc1 |
| 5 | 1 | – | COc1ccc(CC(=O)NN(CC(C)C)c2nc(C#N)ncc2Cl)cc1 |
| 4 | 3 | – | CC(C)CN(NC(=O)Cc1ccc(F)cc1)c1nc(C#N)ncc1Br |
| 8 | 0.5 | – | CC(C)CN(NC(=O)Cc1c(F)cccc1F)c1nc(C#N)ncc1Br |

| IC50 [1] [nM] | IC50 [2] [nM] | IC50 (Plasmodium falciparum) [nM] | Structure (SMILES) |
| --- | --- | --- | --- |
| 66 | 1 | – | CC(C)CN(NC(=O)Cc1c(Cl)cccc1Cl)c1nc(C#N)ncc1Br |
| 21 | 1 | – | Cc1cc(C)c(CC(=O)NN(CC(C)C)c2nc(C#N)ncc2Br)c(C)c1 |
| 60 | 18 | – | CC(C)CN(NC(=O)C(C)(C)c1ccccc1)c1nc(C#N)ncc1Br |
| 18 | 4 | – | CC(C)CN(NC(=O)C(C)(C)c1ccc(Cl)cc1)c1nc(C#N)ncc1Br |
| 34 | 6 | – | COc1ccc(C(C)(C)C(=O)NN(CC(C)C)c2nc(C#N)ncc2Br)cc1 |
| 102 | 6 | – | CC(C)CN(NC(=O)C1(c2ccccc2)CC1)c1nc(C#N)ncc1Br |
| 69 | 15 | – | CC(C)CN(NC(=O)C1(c2ccc(Cl)cc2)CC1)c1nc(C#N)ncc1Br |
| 216 | 12 | – | CC(C)CN(NC(=O)C1(c2ccc(Cl)cc2)CCC1)c1nc(C#N)ncc1Br |
| 137 | 11 | – | CC(C)CN(NC(=O)C1(c2ccccc2)CCCC1)c1nc(C#N)ncc1Br |
| 184 | 12 | – | CC(C)CN(NC(=O)C1(c2ccc(Cl)cc2)CCCC1)c1nc(C#N)ncc1Br |
| 1650 | 40 | – | CC(C)CN(NC(=O)C1(c2ccc(Cl)cc2)CCCCC1)c1nc(C#N)ncc1Br |
| 34 | 7 | – | CC(C)CN(NC(=O)C(N)c1ccccc1)c1nc(C#N)ncc1Br (stereo unspecified) |
| 55 | 0.4 | 15 | CC(C)CN(NC(=O)c1ccc(CN2CCN(C)CC2)cc1)c1nc(C#N)ncc1Br |
| 158 | 19 | 409 | CN1CCN(Cc2ccc(C(=O)NN(CC(C)(C)C)c3nc(C#N)ncc3Br)cc2)CC1 |
| 68 | 4 | 262 | CC(C)CCN(NC(=O)c1ccc(CN2CCN(C)CC2)cc1)c1nc(C#N)ncc1Br |
| 39 | 3 | 1500 | CN1CCN(Cc2ccc(C(=O)NN(CCC(C)(C)C)c3nc(C#N)ncc3Br)cc2)CC1 |
| 15 | < 0.5 | – | CC(C)CN(NC(=O)c1cccc(-c2ccncc2)c1)c1nc(C#N)ncc1Br |
| 12 | < 0.5 | – | CC(C)CN(NC(=O)c1cccc(-c2cncnc2)c1)c1nc(C#N)ncc1Br |
| 44 | 2 | 194 | CCC(CC)CN(NC(=O)c1ccc(CN2CCN(C)CC2)cc1)c1nc(C#N)ncc1Br |
| 802 | 81 | 1200 | CCCC(CCC)CN(NC(=O)c1ccc(CN2CCN(C)CC2)cc1)c1nc(C#N)ncc1Br |
| 656 | 293 | 566 | CCCCC(CCCC)CN(NC(=O)c1ccc(CN2CCN(C)CC2)cc1)c1nc(C#N)ncc1Br |
| 35 | 0.9 | 24 | CCC(C)CN(NC(=O)c1ccc(CN2CCN(C)CC2)cc1)c1nc(C#N)ncc1Br (stereo unspecified) |
| 4 | < 0.5 | – | CC(C)CN(NC(=O)c1cncc(-c2ccccc2)c1)c1nc(C#N)ncc1Br |
| 26 | 0.8 | – | CC(C)CN(NC(=O)c1cncc(-c2ccccc2)c1)c1nc(C#N)ncc1Cl |

| IC50 [1] [nM] | IC50 [2] [nM] | IC50 (Plasmodium falciparum) [nM] | Structure (SMILES) |
| --- | --- | --- | --- |
| 30 | 1 | – | CC(C)CN(NC(=O)c1cc(-c2ccccc2)ncn1)c1nc(C#N)ncc1Cl |
| 164 | 0.8 | – | Cc1nc(-c2ccc(C(=O)NN(CC(C)C)c3nc(C#N)ncc3Br)cc2)cs1 |
| 52 | 2 | 272 | CCCC(C)CN(NC(=O)c1ccc(CN2CCN(C)CC2)cc1)c1nc(C#N)ncc1Br (stereo unspecified) |
| 1370 | 29 | 401 | CC(C)N(NC(=O)c1ccc(CN2CCN(C)CC2)cc1)c1nc(C#N)ncc1Br |
| 2040 | 187 | 1610 | CCC(CC)N(NC(=O)c1ccc(CN2CCN(C)CC2)cc1)c1nc(C#N)ncc1Br |
| 330 | 5 | 1080 | CN1CCN(Cc2ccc(C(=O)NN(CC3CC3)c3nc(C#N)ncc3Br)cc2)CC1 |
| 148 | 8 | – | CC(C)CN(NC(=O)c1ccc(-n2cccn2)cc1)c1nc(C#N)ncc1Cl |
| 144 | 2 | – | CC(C)CN(NC(=O)c1ccc(-n2ccc(C(F)(F)F)n2)cc1)c1nc(C#N)ncc1Cl |
| 52 | 3 | – | CC(C)CN(NC(=O)c1ccc(-n2cncn2)cc1)c1nc(C#N)ncc1Br |
| 39 | 1 | – | CC(C)CN(NC(=O)c1ccc(-c2ccccc2)o1)c1nc(C#N)ncc1Br |
| 999 | 406 | – | Cc1nc(-c2ccccc2)sc1C(=O)NN(CC(C)C)c1nc(C#N)ncc1Br |
| 1540 | 12 | – | Cc1nc(-c2ccc(C(F)(F)F)cc2)sc1C(=O)NN(CC(C)C)c1nc(C#N)ncc1Cl |
| 692 | 4 | – | COc1ccc(-c2cc(C(=O)NN(CC(C)C)c3nc(C#N)ncc3Br)no2)cc1 |
| 128 | 8 | – | CC(C)CN(NC(=O)c1cnoc1-c1ccccc1)c1nc(C#N)ncc1Cl |
| 71 | 20 | – | Cc1c(C(=O)NN(CC(C)C)c2nc(C#N)ncc2Br)noc1-c1ccccc1 |
| 571 | 100 | – | Cc1c(-c2ccccc2Cl)noc1C(=O)NN(CC(C)C)c1nc(C#N)ncc1Cl |
| 352 | 3 | – | CC(C)CN(NC(=O)c1cc(-c2ccccc2)[nH]n1)c1nc(C#N)ncc1Br |
| 63 | 7 | – | CC(C)CN(NC(=O)c1ccnn1-c1ccccc1)c1nc(C#N)ncc1Cl |
| 218 | 4 | – | CC(C)CN(NC(=O)c1cc(-c2cccs2)on1)c1nc(C#N)ncc1Br |
| 451 | 5 | – | CC(C)CN(NC(=O)c1cc(-c2cccs2)[nH]n1)c1nc(C#N)ncc1Cl |
| 165 | 2 | – | Cc1nc(-c2ccccc2)ncc1C(=O)NN(CC(C)C)c1nc(C#N)ncc1Br |
| 239 | 9 | – | CC(C)CN(NC(=O)c1ccc(-n2ccnc2)cc1)c1nc(C#N)ncc1Br |
| 407 | 58 | – | C[C@H]1CCC[C@H]1N(NC(=O)OC(C)(C)C)c1nc(C#N)ncc1Br (relative stereo) |
| 6 | 3 | – | C[C@@H]1CCC[C@H]1N(NC(=O)OC(C)(C)C)c1nc(C#N)ncc1Br (relative stereo) |
